KCNK3 inh = human KCNK3 channel inhibition, primary screen; O14649; CHO-KCNK3 thallium flux, FluxOR fluorescence; stronger effect = lower value; 340,000 compounds, 0.84% hits; B-score at 10 µM;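 active = B-score under library mean minus 4 SD, starting fluorescence ratio at most library mean plus 5 SD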;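 also: more negative B-score means stronger inhibition of thallium flux through KCNK3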
Target sequence (O14649 whole entry, looked up): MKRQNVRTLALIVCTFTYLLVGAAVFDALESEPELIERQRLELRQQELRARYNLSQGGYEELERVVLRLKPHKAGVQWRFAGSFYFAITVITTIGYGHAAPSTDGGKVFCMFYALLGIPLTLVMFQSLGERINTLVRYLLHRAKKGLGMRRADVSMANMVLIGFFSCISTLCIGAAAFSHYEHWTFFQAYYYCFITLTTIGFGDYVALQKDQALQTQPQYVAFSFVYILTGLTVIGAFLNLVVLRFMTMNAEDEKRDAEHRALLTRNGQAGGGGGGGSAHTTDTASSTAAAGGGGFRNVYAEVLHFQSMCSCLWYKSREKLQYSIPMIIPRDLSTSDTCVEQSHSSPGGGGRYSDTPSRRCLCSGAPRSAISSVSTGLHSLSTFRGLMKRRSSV
KCNQ1 pot = human KCNQ1 channel potentiation or activation; CHO-K1 KCNQ1, thallium flux FluxOR fluorescence; stronger effect = higher value; B-score at 10 µM; 310,000 compounds, 0.35% hits; AID 2648;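 active = fluorescence ratio B-score, a plate-corrected score, at least three library SD, with initial intensity B-score within 5 SD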
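Test system: CHO-K1 cells stably expressing KCNQ1 / Medium: assay buffer / Also added: depolarizing K+/Tl+ stimulus, K2SO4 and Tl2SO4 each 12.5 mM in 5x stock / Incubation: 90 min dye loading and 20 min compound exposure, both at room temperature / Signal: thallium influx via FluxOR fluorescence, kinetic imaging / Evaluation: B score of baseline-normalized fluorescence ratio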
hERG rescue = shields human hERG channel from block by proarrhythmic agents; Q12809; CHO-hERG, FluxOR thallium flux, dofetilide IC70 present; activation (rescue from dofetilide block), less the hit threshold, % at 10 µM; 310,000 compounds, 0.51% hits;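 active = activation above the mean of controls blocked by dofetilide plus 5 SD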;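 also: thallium influx through hERG after potassium depolarization seen as dye fluorescence rise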
KCNQ1 inh = blocks the human KCNQ1 potassium channel; P51787; CHO-K1 KCNQ1, FluxOR thallium flux fluorescence; stronger effect = higher value; B-score at 10 µM; 310,000 compounds, 1.3% hits; AID 2642;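 active = compounds whose thallium flux B-score, printed positive for inhibition, exceeds three library SD while starting fluorescence stays within three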;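 also: channel opened by potassium depolarization with thallium stimulus after 20 min compound exposure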
Kir21 inh = Kir2.1 (mouse) channel inhibition; HEK293-Kir2.1, FluxOR thallium flux fluorescence; stronger effect = lower value; AID 1672; 310,000 compounds, 0.85% hits; B-score at 10 µM;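 active = fluorescence ratio B-score at or below minus 3 SD of library scores, with starting-brightness B-score within 2 SD, cut at about -4.2 in these data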;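 also: channel flux triggered by added potassium and thallium sulfate stimulus; B-score of peak minus minimum fluorescence over baseline after thallium stimulus; more negative B-score means stronger Kir2.1 block with less thallium influx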
KCNK9 block = human KCNK9 channel inhibition; 310,000 compounds, 1.2% hits; HEK293 KCNK9, FluxOR thallium flux fluorescence; stronger effect = lower value; B-score at 10 µM;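 active = ratio B-score over 3 SD below the library mean, with starting fluorescence within 5 SD of its mean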;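 also: negative B-score means less thallium flux so channel inhibition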
KCNK9 inh conf = confirmation of human KCNK9 potassium channel inhibitors; shares compounds with KCNK9 block; AID 492992; HEK293 KCNK9 cells, FluxOR thallium flux fluorescence; inhibition, % at 10 µM; 4,900 compounds, 43% hits;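 active = thallium signal inhibited by more than 5 SD of the compound-free buffer control wells, on both duplicate plates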;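 also: 0% = assay buffer control wells without compound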
Kir2-1 spec = tests whether KCNK9 modulators also affect mouse Kir2.1; shares compounds with KCNK9 block; Kir2.1 cells, FluxOR thallium flux fluorescence; inhibition, % at 10 µM; 4,900 compounds, 4% hits;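 active = thallium signal drop more than 5 SD beyond the mean of the no-compound control wells, seen in both duplicate plates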;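 also: signal is fluorescence rise after thallium addition divided by baseline fluorescence; plate controls were assay buffer only for no effect and full block by chlorpromazine control for full effect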
HEK293 Tl ctr = second check of KCNK9 modulator effects in non-induced HEK293 cells. shares compounds with KCNK9 block. inhibition, % at 10 µM. 4,900 compounds, 40% hits. AID 492997. FluxOR thallium flux;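 active = thallium signal drop beyond 5 SD of the untreated control mean, on both duplicate plates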;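 also: plate controls were buffer only IC0 wells for no effect and SID17386958 at its maximal inhibitory level for full effect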
* = called active by the depositor; i = inactive; x = no result given. A selection: hits, their analogues and other compounds. The true share with any hit is near 3.7%.

SMILES	KCNK3 inh	KCNQ1 pot	hERG rescue	KCNQ1 inh	Kir21 inh	KCNK9 block	KCNK9 inh conf	Kir2-1 spec	HEK293 Tl ctr
CCCCN(CC)C(=O)c1cc2cc3ccc(Cl)cc3nc2o1	i	i	-6.4	i	1.06	-8.46*	44.0%*	i	i
COc1cccc(Nc2nc(N)nc(-c3oc4ccccc4c3C)n2)c1	i	i	-9.4	i	-0.06	-10.2*	37.5%*	i	i
COc1ccc(-n2c(Cc3cccn3C)nnc2SCC(=O)Nc2cccc(Cl)c2)cc1	i	i	-3.5	i	1.78	i	i	i	i
CCN(C(=O)COC(=O)c1ccc([N+](=O)[O-])o1)c1cccc2ccccc12	i	x	x	x	x	x	x	x	x
Cc1ccc([N+](=O)[O-])c(OCCN2CCc3ccccc3C2)c1	i	i	-0.1	i	1.36	i	i	i	i
O=c1c2c(ncn2C2CCCC2)n(Cc2ccccc2)c(=O)n1CCOc1ccc(Br)cc1	i	i	-9.3	i	-0.13	i	i	i	i
CCOC(=O)c1ccc(NC(=O)NCc2ccccn2)cc1	i	i	-9.8	i	-1.01	i	x	x	x
Cc1ccc(Nc2nc(N)nc(-c3oc4ccccc4c3C)n2)cc1	i	i	-18.0	i	0.7	i	x	x	x
CC(C)c1ccc(S(=O)(=O)/N=C2\C=C(NS(=O)(=O)c3ccccc3)C(=O)c3ccccc32)cc1	i	i	-27.1	18*	-3.03	-9.37*	32.0%*	i	32.5%*
CN(C)/C=c1\sc2c(C#N)cc(C(=O)c3ccc(Br)cc3)n2c1=O	i	i	-6.8	i	0.19	-8.43*	35.5%*	62.5%*	77.5%*
CC1Cc2nc(SCC(=O)Nc3ccc4c(c3)OCO4)n(CCc3ccccc3)c(=O)c2S1 (stereo unspecified)	i	i	-10.0	i	-1.87	-12.5*	58.0%*	i	i
CCN(C(=O)CSc1nc2cc(Cl)ccc2c(=O)n1Cc1ccco1)C1CCS(=O)(=O)C1 (stereo unspecified)	i	i	-0.3	i	-2.55	-10.4*	i	i	i
COc1ccccc1OCc1nc(C#N)c(N2CCCC2)o1	i	i	-13.1	i	2.36	i	x	x	x
COc1ccc(CCN2C(=NC(=O)C(C)C)SC3CS(=O)(=O)CC32)cc1OC (stereo unspecified)	i	i	-8.2	i	0.38	i	x	x	x
COC(=O)C(Cc1ccc(O)cc1)NC(=O)Cn1cc(C)c(=O)[nH]c1=O (stereo unspecified)	i	x	x	x	x	x	x	x	x
COc1ccc(N2CCCn3c2nc2c3c(=O)n(Cc3ccc(C)cc3)c(=O)n2C)c(OC)c1	i	i	-6.7	i	2	i	i	i	i
CC1CCCN(C(=O)Cc2cn(Cc3cccc(Cl)c3)c3ccccc23)C1 (stereo unspecified)	i	i	-5.5	i	-2.05	-13.6*	71.5%*	46.5%*	37.0%*
CCOC(=O)c1[nH]c(CN2CCN(c3ccc(OC)cc3)CC2)c(C(=O)OCC)c1C	i	i	-8.5	i	-0.18	i	i	i	i
O=C(c1cc(COc2cccc(C(F)(F)F)c2)on1)N1CCC(c2ccccc2)CC1	i	i	-5.1	i	1.16	i	x	x	x
C[C@H](NC(=O)[C@@H]1CSC2c3ccccc3C(=O)N21)C(=O)NCCc1ccc(F)cc1 (stereo partly specified)	i	i	-6.7	i	-0.49	i	x	x	x
O=C(Nc1ccccc1Cl)C1C2CCC3C(CCC21)C3(Cl)Cl (stereo unspecified)	i	i	-2.6	i	0.24	i	x	x	x
COc1ccc(CC2(c3ccccc3)NC(=O)NC2=O)cc1 (stereo unspecified)	i	x	x	x	x	x	x	x	x
CCCC1CCC(c2ccc(C(N)=O)cc2)CC1 (stereo unspecified)	i	i	-2.3	i	0.51	i	x	x	x
Cc1ccccc1N=C(NOCc1ccc(Cl)cc1Cl)c1nonc1N	i	i	-11.4	i	1.47	-16.1*	81.5%*	i	46.0%*

Screening data deposited in PubChem by Johns Hopkins Ion Channel Center.
